Experimental data taken from ChEMBL document CHEMBL2424590, “4-[18F]Fluoro-m-hydroxyphenethylguanidine: a radiopharmaceutical for quantifying regional cardiac sympathetic nerve density with positron emission tomography” (J Med Chem, 2013).

Legend:
Rattus norvegicus [1] = test: Biodistribution in Sprague-Dawley rat uterus at 20 to 120 uCi, iv after 60 mins by gamma counting analysis; format: ADME, organism-based; settings: in vivo, 1 h
In short: (§1)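 Male and female rats (2 per sex per time point, 280–330 g) under light isoflurane given tail-vein bolus of 20–120 μCi tracer in 0.05–0.10 mL isotonic 60 mM sodium phosphate, pH 5.4. Tissues sampled at 5, 30, 60 or 120 min, weighed and gamma-counted. Decay-corrected dpm per gram normalised to injected dpm and body weight, given as %ID·kg/g.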

Lung [2] = test: Biodistribution in Sprague-Dawley rat lung at 20 to 120 uCi, iv after 5 mins by gamma counting analysis; format: ADME, organism-based; settings: in vivo
In short: (§2)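 Sprague-Dawley rats (280–330 g), 2 male and 2 female per time point (5, 30, 60, 120 min), under light isoflurane, received a tail-vein bolus of 20–120 μCi tracer in 0.05–0.10 mL isotonic 60 mM sodium phosphate, pH 5.4. Tissues were weighed and gamma-counted. Decay-corrected dpm/g was normalized to injected dpm per kg body weight (%ID·kg/g).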

Plasma = test: Metabolic stability in rhesus macaque monkey plasma assessed as retention time at 5 to 6 mCi, iv by RP-HPLC analysis; format: ADME, organism-based, Macaca mulatta; settings: in vivo
In short: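 Six venous samples (1.5–2.0 mL; typically 1, 2, 4, 10, 30, 60 min) drawn during the monkey PET scan into heparin and centrifuged 1 min at 12000 × g. Plasma deproteinised with HClO₄ (final 0.4 N), spun, neutralised with KOH to pH 7.0–7.5 and filtered twice (0.22 μm). Analysed by reverse-phase HPLC (10% EtOH in 60 mM NaH₂PO₄, pH 5.4, 1.0 mL/min) with NaI(Tl) radiodetection. Decay-corrected intact fraction per sample; T1/2 is the time at which 50% of plasma activity is metabolite.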

Ovary = test: Biodistribution in Sprague-Dawley rat ovary at 20 to 120 uCi, iv after 60 mins by gamma counting analysis; format: ADME, organism-based, Female gonad; settings: in vivo, 1 h
In short: as §2, with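 “g)” for “g), 2 male and 2 female per time point (5, 30, 60, 120 min),”, “isoflurane” for “isoflurane,”, “Sampling was at 5, 30, 60 or 120 min. […]” for “Tissues”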

[3] = Drug uptake in rhesus macaque monkey cortex 5 to 6 mCi, iv after 90 mins by PET analysis; format: ADME, organism-based, Macaca mulatta; settings: in vivo, 1.5 h
[4] = Drug uptake in rhesus macaque monkey liver at 5 to 6 mCi, iv after 90 mins by PET analysis; format: ADME, organism-based, Macaca mulatta; settings: in vivo, 1.5 h
[5] = Drug uptake in rhesus macaque monkey adrenal glands 5 to 6 mCi, iv after 90 mins by PET analysis; format: ADME, organism-based, Macaca mulatta, Adrenal gland; settings: in vivo, 1.5 h
Kidney = test: Biodistribution in Sprague-Dawley rat kidney at 20 to 120 uCi, iv after 5 mins by gamma counting analysis; format: ADME, organism-based; settings: in vivo; in short: as §2
Blood [6] = test: Biodistribution in Sprague-Dawley rat blood at 20 to 120 uCi, iv after 30 mins by gamma counting analysis; format: ADME, organism-based; settings: in vivo, 0.5 h; in short: as §2
Muscle tissue [7] = test: Biodistribution in Sprague-Dawley rat muscle at 20 to 120 uCi, iv after 60 mins by gamma counting analysis; format: ADME, organism-based; settings: in vivo, 1 h; in short: as §2
Muscle tissue [8] = test: Biodistribution in Sprague-Dawley rat muscle at 20 to 120 uCi, iv after 30 mins by gamma counting analysis; format: ADME, organism-based; settings: in vivo, 0.5 h; in short: as §2
Heart = test: Biodistribution in Sprague-Dawley rat heart at 20 to 120 uCi, iv after 60 mins by gamma counting analysis; format: ADME, organism-based; settings: in vivo, 1 h; in short: as §2
Pancreas [9] = test: Biodistribution in Sprague-Dawley rat pancreas at 20 to 120 uCi, iv after 60 mins by gamma counting analysis; format: ADME, organism-based; settings: in vivo, 1 h; in short: as §2
Bone = test: Biodistribution in Sprague-Dawley rat bone at 20 to 120 uCi, iv after 30 mins by gamma counting analysis; format: ADME, organism-based, Bone element; settings: in vivo, 0.5 h; in short: as §2
Rattus norvegicus [10] = test: Biodistribution in Sprague-Dawley rat uterus at 20 to 120 uCi, iv after 5 mins by gamma counting analysis; format: ADME, organism-based; settings: in vivo; in short: as §1
[11] = Drug uptake in Sprague-Dawley rat heart sympathetic neurons measured per gram wet mass of heart at 2 uCi/mL administered as infusion for 10 mins measured after 120 mins by gamma counting analysis; format: ADME, tissue-based; settings: sympathetic neuron, 2 h
In short: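 Isolated working rat hearts perfused with 54 μM corticosterone in all perfusates to block uptake-2. Tracer infused at <10 nM total mass for 10 min to measure neuronal uptake rate (mL/min/g wet), then switched to normal perfusate to follow clearance over 2 h.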

Blood [12] = test: Biodistribution in Sprague-Dawley rat blood at 20 to 120 uCi, iv after 5 mins by gamma counting analysis; format: ADME, organism-based; settings: in vivo; in short: as §2
Brain [13] = test: Biodistribution in Sprague-Dawley rat brain at 20 to 120 uCi, iv after 120 mins by gamma counting analysis; format: ADME, organism-based; settings: in vivo, 2 h; in short: as §2
Muscle tissue [14] = test: Biodistribution in Sprague-Dawley rat muscle at 20 to 120 uCi, iv after 120 mins by gamma counting analysis; format: ADME, organism-based; settings: in vivo, 2 h; in short: as §2
Lung [15] = test: Biodistribution in Sprague-Dawley rat lung at 20 to 120 uCi, iv after 120 mins by gamma counting analysis; format: ADME, organism-based; settings: in vivo, 2 h; in short: as §2
Liver = test: Biodistribution in Sprague-Dawley rat liver at 20 to 120 uCi, iv after 60 mins by gamma counting analysis; format: ADME, organism-based; settings: in vivo, 1 h; in short: as §2
Brain [16] = test: Biodistribution in Sprague-Dawley rat brain at 20 to 120 uCi, iv after 30 mins by gamma counting analysis; format: ADME, organism-based; settings: in vivo, 0.5 h; in short: as §2
Nucleic Acid = test: Ratio of drug level in plasma to whole blood in rhesus macaque monkey at 5 to 6 mCi, iv by RP-HPLC analysis; format: ADME, organism-based, Macaca mulatta; settings: in vivo
In short: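 Venous monkey blood samples taken during PET were centrifuged 1 min at 12000 × g to separate plasma from RBCs. 0.1 mL aliquots of whole blood and plasma were gamma-counted, and decay-corrected counts gave Cp/Cwb for each sample. A pre-scan sample spiked with 0.1 mCi tracer was incubated 60–70 min at 37 °C and processed the same way.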

[17] = Drug uptake in rhesus macaque monkey myocardium at 0.1 mCi by Patlak plot analysis; format: ADME, tissue-based, Macaca mulatta; settings: in vivo
In short: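 Same monkey for all studies. Desipramine (0.010, 0.0316, 0.10 or 1.0 mg/kg; n = 1 each) in 2.0 mL saline infused i.v. over 20 min, with tracer injected 10 min after the infusion ended; 4 control studies. ROIs on myocardium and basal LV blood pool drawn on summed final four frames. Cp(t) derived from Cwb(t) × intact fraction × Cp/Cwb. Ki from compartmental modelling and Kp as Patlak slope, fitted against DMI dose to a variable-slope sigmoidal model.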

Spleen = test: Biodistribution in Sprague-Dawley rat spleen at 20 to 120 uCi, iv after 120 mins by gamma counting analysis; format: ADME, organism-based; settings: in vivo, 2 h; in short: as §2
Rattus norvegicus [18] = test: Biodistribution in Sprague-Dawley rat uterus at 20 to 120 uCi, iv after 30 mins by gamma counting analysis; format: ADME, organism-based; settings: in vivo, 0.5 h; in short: as §1
Pancreas [19] = test: Biodistribution in Sprague-Dawley rat pancreas at 20 to 120 uCi, iv after 120 mins by gamma counting analysis; format: ADME, organism-based; settings: in vivo, 2 h; in short: as §2
Blood [20] = test: Drug uptake in rhesus macaque monkey whole blood at 0.1 mCi after 10 to 85 mins by gamma counting analysis; format: ADME, tissue-based, Macaca mulatta
[21] = Half life in rat urinary bladder at 0.5 mCi by PET analysis; settings: in vivo
Rattus norvegicus [22] = test: Biodistribution in Sprague-Dawley rat eyeballs at 20 to 120 uCi, iv after 60 mins by gamma counting analysis; format: ADME, organism-based, Eyeball of camera-type eye; settings: in vivo, 1 h; in short: as §2

Drug uptake (Rattus norvegicus [1]): 0.112 %IDKg/g
Drug uptake (Lung [2]): 0.267 %IDKg/g
Retention_time (Plasma): 11.4 min
Drug uptake (Ovary): 0.142 %IDKg/g
Drug uptake [3]: Active
Drug uptake [4]: Not Active
Drug uptake [5]: Active
Drug uptake (Kidney): 1.398 %IDKg/g
Drug uptake (Blood [6]): 0.022 %ID·kg/g
Drug uptake (Muscle tissue [7]): 0.016 % ID/g
Drug uptake (Muscle tissue [8]): 0.025 %ID·kg/g
Drug uptake (Heart): 0.526 %IDKg/g
Drug uptake (Pancreas [9]): 0.172 %IDKg/g
Drug uptake (Bone): 0.039 %ID·kg/g
Drug uptake (Rattus norvegicus [10]): 0.268 %IDKg/g
Kup [11]: 0.77 mL/min
Drug uptake (Blood [12]): 0.062 %ID·kg/g
Drug uptake (Brain [13]): 0.001 %IDKg/g
Drug uptake (Muscle tissue [14]): 0.015 % ID/g
Drug uptake (Lung [15]): 0.036 %IDKg/g
Drug uptake (Liver): 0.35 %IDKg/g
Drug uptake (Brain [16]): 0.003 %IDKg/g
Ratio (Nucleic Acid): 1.25
Kp [17]: 0.302 mL/min/g
Drug uptake (Spleen): 0.235 %IDKg/g
Drug uptake (Rattus norvegicus [18]): 0.155 %IDKg/g
Drug uptake (Pancreas [19]): 0.121 %IDKg/g
SUV (Blood [20]): 3.6
t1/2 [21]: 12 min
Drug uptake (Rattus norvegicus [22]): 0.041 %IDKg/g
Structure (SMILES): N=C(N)NCCc1ccc([18F])c(O)c1
